Values after ≈ are worked out from the molar mass of the structure shown.
How the values were obtained:
[1] = Half-life in Wistar-Hannover rat at 2 mg/kg, iv by LC-MS/MS analysis; format: ADME, organism-based; conditions: in vivo
Outline: (§1)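 IV bolus in DMSO/PEG400 (1:1). Male Wistar–Hannover rats (n = 3, ~300 g): 2 mg/kg via jugular cannula, sampled 0.03–24 h. Male rhesus (n = 3): 0.5 mg/kg into saphenous or cephalic vein, sampled to 24 h. Plasma (EDTA) analysed by LC-MS/MS after acetonitrile precipitation. Non-compartmental analysis; CL = dose/AUC0-inf; t1/2 from log-linear regression of the terminal phase. Values are means.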

[2] = Volume of distribution at steady state in Wistar-Hannover rat at 2 mg/kg, iv by LC-MS/MS analysis; format: ADME, organism-based; conditions: in vivo, read-out: Vdss
Outline: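 Male Wistar–Hannover rats (~300 g, n = 3) received a 2 mg/kg IV bolus through a jugular vein cannula, dosed from a 5 mg/mL solution in DMSO/PEG400 (1:1). EDTA blood was sampled from pre-dose to 24 h. Plasma was protein-precipitated with acetonitrile and analysed by positive-ion APCI LC-MS/MS. Vdss was calculated non-compartmentally as plasma clearance × mean residence time and reported as the mean.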

[3] = Unbound plasma clearance in rat; format: ADME; conditions: in vivo
Outline: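 Rat unbound clearance (CLu) was calculated by dividing the measured rat plasma clearance by the rat plasma free fraction.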

[4] = In vivo receptor occupancy at PDE10A receptor in rat striatum at 0.25 mg/kg, po measured after 1 hr; format: functional
Outline: (§2)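 Striatal PDE10A occupancy in rats given the compound orally during the novel object recognition test. Occupancy was not measured directly but derived from plasma concentration taken 1 h post dose. n = 4/group, reported as mean (SEM).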

[5] = Substrate activity at monkey P-gp assessed as efflux ratio; format: ADME, Macaca mulatta; conditions: rhesus monkey
[6] = Lipophilicity, log D of the compound; format: physicochemical; conditions: octanol/water
[7] = In vivo receptor occupancy at PDE10A receptor in rat striatum at 0.08 mg/kg, po measured after 1 hr; format: functional; outline: as §2
[8] = biological target: Voltage-gated inwardly rectifying potassium channel KCNH2 (Homo sapiens, UniProt Q12809); assay: Displacement of MK499 from hERG; format: toxicity
[9] = In vivo receptor occupancy at PDE10A receptor in MK-801-induced psychosis rat model striatum at 0.75 mg/kg, po administered 1 hr prior to MK-801 administration and measured after 90 mins; format: functional; conditions: time 2.5 hrs
Outline: (§3)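 Rats in the MK-801 locomotor study were dosed orally at 0.25, 0.50 or 0.75 mg/kg. Plasma was taken 2.5 h post dose and drug levels measured. Striatal PDE10A occupancy was derived from plasma concentration using the [3H]MK-8193 ex vivo occupancy relation. n = 8/group; mean (SEM).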

[10] = Aqueous solubility of the compound at pH 7; format: physicochemical; conditions: buffer
[11] = Volume of distribution at steady state in Rhesus monkey at 0.5 mg/kg, iv by LC-MS/MS analysis; format: ADME, organism-based, Macaca mulatta; conditions: in vivo, read-out: Vdss
Outline: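 Three male rhesus monkeys received a 0.5 mg/kg IV bolus into the saphenous or cephalic vein, dosed from a 5 mg/mL solution in DMSO:PEG400 (1:1). EDTA plasma was collected from pre-dose to 24 h. Samples were protein-precipitated with acetonitrile and quantified by positive-ion APCI LC-MS/MS. Vdss was obtained by non-compartmental analysis as clearance × mean residence time, and values are means (n = 3).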

[12] = Selectivity ratio of Ki for Rhesus monkey PDE2A3 transfected in AD293 cells cytosolic fraction to Ki for human PDE10A2 transfected in human AD293 cells cytosolic fraction; format: cell-based
[13] = Selectivity ratio of Ki for N-terminal GST-tagged full length human recombinant PDE8A1 expressed in baculovirus-infected Sf9 cells to Ki for human PDE10A2 transfected in human AD293 cells cytosolic fraction
[14] = Solubility of compound in FaSSIF; format: physicochemical; conditions: simulated gi fluid
[15] = Oral bioavailability in Wistar-Hannover rat at 10 mg/kg; format: ADME, organism-based; conditions: in vivo
Outline: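 Oral gavage, 5 mL/kg. Rats (n = 3 male Wistar–Hannover) received 10 mg/kg in acidified 10% Tween 80, pH 2, sampled 0.25–24 h. Rhesus (2 female, 1 male) received 5 mg/kg in 0.5% methylcellulose with 1 mol equiv HCl. Plasma quantified by LC-MS/MS. F was taken from dose-adjusted PO/IV AUC0-inf ratios versus the 2 mg/kg (rat) or 0.5 mg/kg (rhesus) IV legs; values are means of n = 3.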

[16] = Selectivity ratio of Ki for N-terminal GST-tagged human recombinant PDE11A4 (1 to 943 residues) expressed in baculovirus-infected Sf9 cells to Ki for human PDE10A2 transfected in human AD293 cells cytosolic fraction
[17] = Selectivity ratio of Ki for N-terminal GST-tagged human recombinant PDE4A1A (1 to 647 residues) expressed in baculovirus-infected Sf9 cells to Ki for human PDE10A2 transfected in human AD293 cells cytosolic fraction
[18] = Plasma concentration in rat at 0.16 mg/kg, po measured after 1 hr; format: ADME, organism-based
Outline: (§4)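 Rat novel object recognition (episodic memory) study, orally dosed. Plasma drawn 1 h post dose at end of the experiment for compound level. n = 4/group, reported as mean (SEM).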

P-gp (ABCB1) = P-gp (ABCB1) (Rattus norvegicus, UniProt P43245); assay: Substrate activity at rat P-gp assessed as efflux ratio; format: ADME
[19] = biological target: T1, cAMP and cAMP-inhibited cGMP 3',5'-cyclic phosphodiesterase 10A (Homo sapiens, UniProt Q9Y233); assay: Inhibition of human recombinant full length PDE10A
[20] = Plasma concentration in rat at 0.08 mg/kg, po measured after 1 hr; format: ADME, organism-based; outline: as §4
[21] = In vivo receptor occupancy at PDE10A receptor in MK-801-induced psychosis rat model striatum at 0.5 mg/kg, po administered 1 hr prior to MK-801 administration and measured after 90 mins; format: functional; conditions: time 2.5 hrs; outline: as §3
[22] = Toxicity in rat assessed as prolactin release; conditions: in vivo
[23] = Solubility of compound in acidic simulated gastric fluid; format: physicochemical; conditions: simulated gi fluid
[24] = Inhibition of IKS channel (unknown origin); set-up: species or system Homo sapiens
[25] = Toxicity in rat assessed as weight gain; conditions: in vivo
[26] = Protein binding in monkey plasma assessed as unbound fraction; format: ADME, cell-free, Macaca mulatta; conditions: rhesus monkey
[27] = Half life in Rhesus monkey at 0.5 mg/kg, iv by LC-MS/MS analysis; format: ADME, organism-based, Macaca mulatta; conditions: in vivo; outline: as §1
[28] = In vivo receptor occupancy at PDE10A receptor in rat striatum at 0.16 mg/kg, po measured after 1 hr; format: functional; outline: as §2
[29] = Plasma clearance in Wistar-Hannover rat at 2 mg/kg, iv by LC-MS/MS analysis; format: ADME, organism-based; outline: as §1
[30] = Plasma concentration in MK-801-induced psychosis rat model at 0.25 mg/kg, po administered 1 hr prior to MK-801 administration and measured after 90 mins; format: ADME, organism-based; conditions: time 150 min
Outline: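 Rats dosed orally, then MK-801 1 h later; locomotor activity recorded over 90 min. Plasma drawn 2.5 h post dose at end of the study and assayed for compound. n = 8/group, reported as mean (SEM).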

[31] = biological target: T1, cAMP and cAMP-inhibited cGMP 3',5'-cyclic phosphodiesterase 10A; assay: Inhibition of human PDE10A2 transfected in human AD293 cells cytosolic fraction using cAMP as substrate by fluorescence polarization assay; format: subcellular, Cytosol
[32] = Mutagenicity in Salmonella typhimurium by Ames test; format: toxicity; conditions: salmonella enterica subsp. enterica serovar typhimurium

T1 sequence (Q9Y233 whole entry): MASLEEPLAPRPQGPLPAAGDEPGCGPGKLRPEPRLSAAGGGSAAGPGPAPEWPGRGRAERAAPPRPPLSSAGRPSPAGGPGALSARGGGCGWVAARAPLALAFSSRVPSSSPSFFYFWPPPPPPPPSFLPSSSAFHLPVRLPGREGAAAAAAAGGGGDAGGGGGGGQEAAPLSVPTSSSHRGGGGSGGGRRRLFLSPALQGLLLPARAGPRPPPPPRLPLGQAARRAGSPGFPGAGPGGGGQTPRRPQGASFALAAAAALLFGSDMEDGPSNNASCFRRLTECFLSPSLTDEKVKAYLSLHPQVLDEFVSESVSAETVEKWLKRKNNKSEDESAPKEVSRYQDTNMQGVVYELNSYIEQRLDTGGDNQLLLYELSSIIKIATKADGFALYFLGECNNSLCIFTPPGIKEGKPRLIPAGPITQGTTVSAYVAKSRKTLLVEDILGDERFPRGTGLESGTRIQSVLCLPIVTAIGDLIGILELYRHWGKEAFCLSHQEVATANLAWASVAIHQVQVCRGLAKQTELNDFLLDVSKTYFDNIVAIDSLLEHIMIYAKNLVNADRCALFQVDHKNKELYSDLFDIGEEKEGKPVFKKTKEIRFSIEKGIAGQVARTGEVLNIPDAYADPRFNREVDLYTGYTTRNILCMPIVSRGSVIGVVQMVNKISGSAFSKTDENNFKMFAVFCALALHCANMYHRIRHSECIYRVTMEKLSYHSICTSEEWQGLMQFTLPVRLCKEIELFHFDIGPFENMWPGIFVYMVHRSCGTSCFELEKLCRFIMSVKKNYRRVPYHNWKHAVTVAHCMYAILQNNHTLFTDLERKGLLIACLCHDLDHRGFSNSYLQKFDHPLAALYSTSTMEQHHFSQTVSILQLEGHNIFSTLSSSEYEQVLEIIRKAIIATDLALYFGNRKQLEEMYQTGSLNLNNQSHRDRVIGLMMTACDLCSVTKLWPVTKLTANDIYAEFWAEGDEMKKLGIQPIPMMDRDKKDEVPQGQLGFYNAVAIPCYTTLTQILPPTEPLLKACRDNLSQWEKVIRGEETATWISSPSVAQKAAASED
Sequence of Voltage-gated inwardly rectifying potassium channel KCNH2 (Q12809 whole entry): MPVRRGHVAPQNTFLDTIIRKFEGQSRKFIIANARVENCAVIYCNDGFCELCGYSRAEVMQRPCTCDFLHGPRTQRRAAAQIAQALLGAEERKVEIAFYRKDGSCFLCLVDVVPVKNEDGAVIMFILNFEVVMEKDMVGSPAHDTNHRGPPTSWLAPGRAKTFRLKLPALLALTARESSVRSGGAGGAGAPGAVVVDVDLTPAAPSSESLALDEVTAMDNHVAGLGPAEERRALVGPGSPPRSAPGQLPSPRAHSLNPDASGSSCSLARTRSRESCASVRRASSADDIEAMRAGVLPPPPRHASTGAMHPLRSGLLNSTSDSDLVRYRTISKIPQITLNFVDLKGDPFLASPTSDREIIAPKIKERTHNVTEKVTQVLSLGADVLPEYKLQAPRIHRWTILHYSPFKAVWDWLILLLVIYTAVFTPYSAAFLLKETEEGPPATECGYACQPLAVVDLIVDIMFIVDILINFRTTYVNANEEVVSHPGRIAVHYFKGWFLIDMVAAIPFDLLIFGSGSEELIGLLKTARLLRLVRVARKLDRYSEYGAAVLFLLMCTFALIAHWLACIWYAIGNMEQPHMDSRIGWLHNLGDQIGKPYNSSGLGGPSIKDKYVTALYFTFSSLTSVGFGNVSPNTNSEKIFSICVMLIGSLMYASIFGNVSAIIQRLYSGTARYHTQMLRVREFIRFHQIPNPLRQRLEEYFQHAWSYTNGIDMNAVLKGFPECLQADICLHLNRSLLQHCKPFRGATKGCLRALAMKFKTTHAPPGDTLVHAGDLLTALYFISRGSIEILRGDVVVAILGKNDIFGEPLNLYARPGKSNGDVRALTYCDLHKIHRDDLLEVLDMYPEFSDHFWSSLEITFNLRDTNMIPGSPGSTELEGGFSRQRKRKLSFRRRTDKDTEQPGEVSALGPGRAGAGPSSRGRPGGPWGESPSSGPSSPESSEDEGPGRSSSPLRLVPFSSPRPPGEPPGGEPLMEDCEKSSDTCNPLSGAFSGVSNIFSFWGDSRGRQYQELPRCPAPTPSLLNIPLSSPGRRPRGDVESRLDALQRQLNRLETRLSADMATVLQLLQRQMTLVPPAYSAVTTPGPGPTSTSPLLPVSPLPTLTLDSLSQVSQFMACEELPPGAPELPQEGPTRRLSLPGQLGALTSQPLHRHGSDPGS
Sequence of P-gp (ABCB1) (P43245 whole entry): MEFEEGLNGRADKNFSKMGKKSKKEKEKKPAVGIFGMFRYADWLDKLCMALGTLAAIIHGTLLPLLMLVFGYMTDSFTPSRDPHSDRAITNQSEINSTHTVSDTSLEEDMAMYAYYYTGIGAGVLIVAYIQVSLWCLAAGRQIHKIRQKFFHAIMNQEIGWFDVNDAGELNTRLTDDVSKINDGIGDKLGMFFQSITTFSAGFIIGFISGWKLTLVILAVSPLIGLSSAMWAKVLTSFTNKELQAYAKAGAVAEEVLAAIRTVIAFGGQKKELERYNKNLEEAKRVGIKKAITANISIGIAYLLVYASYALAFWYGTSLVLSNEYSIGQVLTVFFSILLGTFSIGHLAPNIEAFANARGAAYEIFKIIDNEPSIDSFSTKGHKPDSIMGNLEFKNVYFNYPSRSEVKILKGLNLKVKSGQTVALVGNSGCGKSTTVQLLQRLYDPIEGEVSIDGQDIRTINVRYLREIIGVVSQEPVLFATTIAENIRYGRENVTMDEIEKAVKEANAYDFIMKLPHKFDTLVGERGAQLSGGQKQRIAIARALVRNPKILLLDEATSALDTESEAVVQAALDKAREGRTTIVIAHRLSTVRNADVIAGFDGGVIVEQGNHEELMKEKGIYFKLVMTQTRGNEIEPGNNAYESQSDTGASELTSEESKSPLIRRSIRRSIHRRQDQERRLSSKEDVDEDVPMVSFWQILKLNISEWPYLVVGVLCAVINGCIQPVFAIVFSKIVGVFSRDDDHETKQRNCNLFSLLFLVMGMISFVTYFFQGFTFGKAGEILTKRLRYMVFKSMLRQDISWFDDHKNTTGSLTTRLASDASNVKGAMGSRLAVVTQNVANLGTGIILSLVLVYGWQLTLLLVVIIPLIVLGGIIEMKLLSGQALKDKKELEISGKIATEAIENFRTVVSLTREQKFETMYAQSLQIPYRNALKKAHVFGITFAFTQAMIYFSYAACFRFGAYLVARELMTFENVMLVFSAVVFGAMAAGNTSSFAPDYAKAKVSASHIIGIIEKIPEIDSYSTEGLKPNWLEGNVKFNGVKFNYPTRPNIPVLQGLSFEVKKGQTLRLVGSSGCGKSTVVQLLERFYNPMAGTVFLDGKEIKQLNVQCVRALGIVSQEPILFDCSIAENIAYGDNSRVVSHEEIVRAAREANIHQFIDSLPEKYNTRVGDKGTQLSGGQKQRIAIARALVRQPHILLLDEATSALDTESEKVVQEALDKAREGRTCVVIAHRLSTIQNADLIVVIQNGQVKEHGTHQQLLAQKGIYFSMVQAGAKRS

With Cc1ccc([C@H]2C[C@@H]2COc2cc(NCc3nnc(C)s3)nc(C)n2)nc1 [MK-8189] the t1/2 [1] was 4.8 h, the Vd [2] was 0.93 L/kg and the CL free [3] was 260 mL/min/kg. It also gave an Occ [4] of 34%, a Ratio [5] of less than 2 and a logD [6] of 2.1. The Occ [7] was 24%, the IC50 [8] was 33000 nM and the Occ [9] was 50%. The solubility [10] was 167 µM (≈ 63.9 µg/mL), the Vd [11] was 1.4 L/kg and the Ratio Ki [12] was greater than 500000. It also gave a Ratio Ki [13] greater than 500000, a solubility [14] of 170 µg/mL (≈ 0.444 mM) and an F [15] of 46%. For the same compound, the Ratio Ki [16] was greater than 500000, the Ratio Ki [17] was greater than 500000 and the concentration at 1 h [18] was 18 nM. For the same compound, the efflux ratio (P-gp (ABCB1)) was 2.6, the IC50 [19] was 1.6 nM and the concentration at 1 h [20] was 16 nM. For the same compound, the Occ [21] was 41%, the Activity [22] was “Non-Toxic” and the solubility [23] was 5000 µg/mL (≈ 13.1 mM). For the same compound, the IC50 [24] was greater than 30000 nM, the Activity [25] was “Non-Toxic” and the Fu [26] was 8.7%. It also gave a t1/2 [27] of 4.2 h, an Occ [28] of 29% and a clearance [29] of 21.3 mL/min/kg. The concentration at 2.5 h [30] was 17 nM, the Ki [31] was 0.029 nM and the Activity [32] was “Non-Toxic”.
